TRPC4 potent – positive allosteric modulators of TRPC4, primary screen, cell-based, mouse TRPC4beta, HEK293 mu-opioid, Fluo-4 calcium; B-score at 10 µM; 0.42% of 310,000 active; Short transient receptor potential channel 4 (Mus musculus), Q9QUQ5; DAMGO EC20, Fluo-4 Ca2+ flux; hits give high values; AID 2227, 2009;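 active means B-score of calcium response area above 5 SD of library B-scores, with initial fluorescence ratio within 5 SD of library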;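 further: B-score of integrated fluorescence ratio over time as area under calcium response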
Target sequence (Q9QUQ5 whole entry, looked up): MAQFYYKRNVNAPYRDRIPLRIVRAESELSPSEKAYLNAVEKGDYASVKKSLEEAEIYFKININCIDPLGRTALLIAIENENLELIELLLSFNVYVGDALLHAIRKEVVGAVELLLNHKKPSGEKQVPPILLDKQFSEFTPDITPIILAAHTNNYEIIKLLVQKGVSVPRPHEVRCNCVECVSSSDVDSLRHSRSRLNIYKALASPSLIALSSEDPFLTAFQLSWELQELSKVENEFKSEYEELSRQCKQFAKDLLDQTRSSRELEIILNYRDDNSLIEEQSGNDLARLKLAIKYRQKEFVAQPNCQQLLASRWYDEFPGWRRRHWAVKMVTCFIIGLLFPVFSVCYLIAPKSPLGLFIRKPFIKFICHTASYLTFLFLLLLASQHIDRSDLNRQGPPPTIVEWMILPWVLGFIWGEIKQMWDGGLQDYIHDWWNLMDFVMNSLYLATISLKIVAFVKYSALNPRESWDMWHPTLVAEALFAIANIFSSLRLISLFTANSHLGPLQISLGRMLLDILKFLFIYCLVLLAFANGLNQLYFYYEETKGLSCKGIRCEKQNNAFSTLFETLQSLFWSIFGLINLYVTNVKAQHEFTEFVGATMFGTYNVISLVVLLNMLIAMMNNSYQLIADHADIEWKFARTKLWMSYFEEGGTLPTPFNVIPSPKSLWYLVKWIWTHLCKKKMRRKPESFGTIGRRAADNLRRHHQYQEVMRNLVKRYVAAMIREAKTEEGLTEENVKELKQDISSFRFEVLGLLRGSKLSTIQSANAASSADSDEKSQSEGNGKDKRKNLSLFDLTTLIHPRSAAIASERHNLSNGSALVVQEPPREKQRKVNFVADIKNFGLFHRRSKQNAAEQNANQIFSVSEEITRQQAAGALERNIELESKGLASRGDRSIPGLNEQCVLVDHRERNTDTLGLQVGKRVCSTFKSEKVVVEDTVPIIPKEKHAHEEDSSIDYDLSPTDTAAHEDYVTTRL
TRPC4 agonist – activators of mouse TRPC4 channel, primary screen, Fluo4 calcium, HEK293 TRPC4beta/mu-opioid cells. Short transient receptor potential channel 4 (Mus musculus), Q9QUQ5. Fluo4 calcium fluorescence; hits give high values. B-score at 10 µM. 0.49% of 310,000 active;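 active means B-score above 5 SD of library B-scores, and initial fluorescence ratio not above library mean plus 5 SD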;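 further: positive B-score marks a calcium rise read as TRPC4 activation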
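Assay system: HEK293 stable line with TRPC4beta plus mu-opioid receptor; schedule: 45 min room-temperature Fluo4 loading, 110 s read; technique: kinetic Fluo4 calcium fluorescence; evaluation: integrated baseline-normalised fluorescence ratio, converted to per-well B score; controls: buffer (low) and maximal DAMGO (high)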
TRPC6 inhibitor – mouse TRPC6 channel inhibitors, primary screen, cell-based, HEK293, membrane potential dye; ACh-evoked depolarization; hits give low values; Short transient receptor potential channel 6 (Mus musculus), Q61143; 1.1% of 310,000 active; B-score at 10 µM;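 active means B-score under library mean minus 3 SD, initial fluorescence not abnormally high, positive integrated signal ratio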;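 further: B-score derived from integrated fluorescence ratio over the kinetic read; more negative B-score means stronger inhibition of depolarization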
TRPC6 act – mouse TRPC6 channel activators, primary screen, cell-based, HEK293, membrane potential dye; Short transient receptor potential channel 6 (Mus musculus), Q61143; HEK293-TRPC6 membrane potential dye fluorescence; hits give high values; B-score at 10 µM; 0.13% of 310,000 active;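 active means B-score of the integrated fluorescence ratio above library mean plus 3 SD, and starting fluorescence ratio within library mean plus 5 SD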;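 further: higher score means more depolarization so channel activation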
TRPC4 block – inhibitors of mouse TRPC4 channel, primary screen, Fluo4 calcium, HEK293 TRPC4beta/mu-opioid cells | Short transient receptor potential channel 4 (Mus musculus), Q9QUQ5 | DAMGO-evoked Fluo4 calcium flux; hits give low values | B-score at 10 µM | 0.39% of 300,000 active | AID 2247, 2010;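 active means B-score over 3 SD under the library average, no early fluorescence shift, positive overall ratio signal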
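Test system – stable TRPC4beta/mu-opioid receptor HEK293 cells · Probe or stimulus – DAMGO, a submaximal dose followed by a maximal one · Dosing – one concentration per compound · Signal – Fluo4 calcium fluorescence by kinetic imaging, 5 s 1 Hz baseline · Evaluation – per-well B score of integrated baseline-normalized Fluo4 ratio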
TRPC4 spec 2 – second check of whether TRPC6 inhibitors also affect mouse TRPC4; shares compounds with TRPC6 inhibitor; HEK293 TRPC4/MOR, membrane potential dye fluorescence; channel activated by saturating DAMGO dose; inhibition, % at 10 µM; 42% of 920 active; AID 2776;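 active means compounds whose fluorescence signal differed from control wells by over 3 SD, either direction, in both duplicate plates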
TRPC4 spec – mouse TRPC4 modulation by TRPC6 hits, confirmation, selectivity assay for TRPC6 inhibitor project, cell-based, HEK293 TRPC4/mu-opioid, membrane potential dye | activity change, negative = inhibition, % at 10 µM | 61% of 920 active | shares compounds with TRPC6 inhibitor | membrane potential fluorescence;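 active means rise or fall in signal beyond 3 SD of buffer-only wells in both replicate plates, either sign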;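 further: integrated kinetic ratio of fluorescence range over baseline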
HEK293 MPD ctr 2-1 – nonspecific membrane potential effects, parental HEK293, confirmation, counter-screen for TRPC6 inhibitor project, cell-based, second counter screen. parental HEK293 membrane potential dye fluorescence; maximal acetylcholine challenge after compound addition. AID 2779, 2010. 31% of 920 active. shares compounds with TRPC6 inhibitor. signal change vs control, % at 10 µM;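 active means membrane potential signal moving either way by over 3 SD of the maximum-effect control, in both duplicate plates, meaning non-specific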
HEK293 MPD ctr-1 – membrane potential modulation in parental HEK293, confirmation, counter-screen for TRPC6 inhibitor project, cell-based; shares compounds with TRPC6 inhibitor; parental HEK293 membrane potential dye fluorescence; membrane potential signal change, % at 10 µM; 60% of 920 active;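 active means membrane potential signal shifting up or down by more than 3 SD of buffer-only wells, on both duplicate plates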
HEK293 MPD ctr-2 – parental HEK293 membrane potential modulation, confirmation, counter-screen for TRPC6 modulator project, cell-based; 51% of 2,400 active; membrane potential dye fluorescence; membrane potential signal change, % at 10 µM; shares compounds with TRPC6 inhibitor;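 active means membrane potential signal moves up or down beyond 5 SD from buffer-only wells, on both duplicate plates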
HEK293 MPD ctr 2-2 – second check of TRPC6 modulator effects in parental HEK293 cells. shares compounds with TRPC6 inhibitor. membrane potential dye fluorescence; after compound, maximal acetylcholine stimulation. inhibition, % at 10 µM. 14% of 2,400 active. AID 488926;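 active means membrane potential signal drops by more than 5 SD from the mean control signal, in both duplicate plates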;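 further: plate controls were acetylcholine ECmax control wells for no effect and buffer only wells for full effect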
TRPC4/MOR mod – TRPC4 modulation by TRPC6 hit compounds, confirmation, selectivity assay for TRPC6 modulator project, cell-based, HEK293 TRPC4/mu-opioid, membrane potential dye, mouse | membrane potential fluorescence | 69% of 2,400 active | shares compounds with TRPC6 inhibitor | percent change from control (negative = decrease, positive = increase), % at 10 µM | AID 488927, 2010;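 active means membrane potential signal moved up or down beyond 5 SD of buffer control wells, in both duplicate plates, actives on both sides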;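 further: plate controls were assay buffer wells for no effect and DAMGO maximal-effect wells for full effect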
TRPC4 ctr inh 2 – mouse TRPC4 off-target activity of TRPC6 modulators, second screen; AID 488928; inhibition, % at 10 µM; 55% of 2,400 active; shares compounds with TRPC6 inhibitor; HEK293 TRPC4/mu-opioid, membrane potential dye fluorescence; stimulated with maximal-effect DAMGO;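 active means drop in membrane potential signal beyond 5 SD of the control wells in both duplicate plates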;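 further: TRPC4 counter screen for TRPC6 hits run under conditions tuned for TRPC6 not TRPC4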
TRPC6 inh conf – mouse TRPC6 channel inhibitors, confirmation, HEK293 cells, membrane potential dye, duplicate; inhibition, % at 10 µM; 43% of 3,300 active; AID 488960, 2010; shares compounds with TRPC6 inhibitor; ACh-evoked depolarization;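 active means fluorescence ratio falls more than 5 SD below the full-stimulation control mean, in both duplicate runs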;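 further: integrated fluorescence ratio of peak minus minimum over baseline after agonist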
The depositor's hits bear a star; i = inactive; nt = no result shown. Sampled rows, rich in hits. Any-hit rate of the full collection: about 2.3%.

SMILES | TRPC4 potent | TRPC4 agonist | TRPC6 inhibitor | TRPC6 act | TRPC4 block | TRPC6 inh conf | others
CN1CCC(OC(c2ccccc2)c2ccccc2)CC1 | i | i | -6.6* | i | i | 66%* | TRPC4 spec 2=i;TRPC4 spec=8.7%*;HEK293 MPD ctr 2-1=-5.0%*;HEK293 MPD ctr-1=11%*
CCOc1ccc(CCNC(=O)C2CCCN(c3nn4c(=O)cc(C)nc4s3)C2)cc1OCC (stereo not drawn) | i | i | i | i | i | nt
O=C(CCN1CCCCO1)N1CCCC(Nc2ccc(F)c(F)c2)C1 (stereo not drawn) | i | i | -5.8* | i | i | 46%* | HEK293 MPD ctr-2=i;HEK293 MPD ctr 2-2=i;TRPC4/MOR mod=8.5%*;TRPC4 ctr inh 2=i
C[n+]1cccc(C(=O)NNC(=O)C23CC4CC(CC(C4)C2)C3)c1 | i | i | i | i | i | nt
COc1cccc(CNC2CCCCCCC2)c1OC | i | i | -7.2* | i | i | 62%* | TRPC4 spec 2=75%*;TRPC4 spec=23%*;HEK293 MPD ctr 2-1=39%*;HEK293 MPD ctr-1=9.3%*
CC(=O)NCC(=O)NC1CC(C)(C)Cc2c1cnn2-c1ccccc1 (stereo not drawn) | i | i | i | i | i | nt
Cc1cc(CNCc2cn(C)nc2-c2ccc(Oc3ccccc3)cc2)on1 | i | i | i | i | i | nt
Cc1cc(Br)ccc1S(=O)(=O)NCc1ccccc1 | i | i | i | i | i | nt
O=C(NCC(c1ccco1)N1CCCC1)c1ccccc1F (stereo not drawn) | i | i | i | i | i | nt
CCOCCCNC(=S)N1C2CCC1CC(NC(=O)Nc1ccc(C(=O)OCC)cc1)C2 (stereo not drawn) | i | i | -7.2* | i | i | 66%* | HEK293 MPD ctr-2=i;HEK293 MPD ctr 2-2=i;TRPC4/MOR mod=i;TRPC4 ctr inh 2=i
